Assay outcomes from PubChem.
A selection: hits, their analogues and other compounds. The true share with any hit is near 5.5%.
HSV replic up = enhancers of HSV replication in host cells, fold increase, host cell viability; HSV replication augmentation in cells; maximum fold increase; hit rate 0.005% among 220,000; AID 1956, 2009; in the data active = maximum fold increase above about 1.5; tested in PC3 cells
STAT3 inh = IL-6 driven STAT3 reporter inhibitors, primary screen, U3A cells, luciferase, luminescence, MLSCN library. inhibition, % at 5.5 µM. IL-6 STAT3-luciferase reporter; host cell line lacks STAT1. hit rate 0.89% among 190,000;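 active = inhibition above the mean inhibition across all screened compounds plus 3 SD, cut at about 44% in these data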;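 note: 0% = DMSO only wells and 100% = 100 µM nifuroxazide control wells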
Cl transport mod = KCC2 cotransporter modulators, thallium flux, primary screen, cell-based, HEK293 KCC2, FluoZin-2 fluorescence, MLSMR; Solute carrier family 12 member 5 (Homo sapiens), Q9H2X9; KCC2 cells, thallium flux FluoZin-2 fluorescence; B-score of Tl+ flux slope (higher = more flux/activation; lower = inhibition) at 10 µM; hit rate 2.2% among 190,000; AID 1456, 2008;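 active = thallium flux slope and its plate-corrected score both differing from the plate sample mean at a set confidence after two filtering rounds, in either direction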;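 note: slope of fluorescence scaled to starting intensity during 10 to 20 s after thallium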
STAT1 inh = STAT1 signaling inhibitors, primary screen, cell-based, HTS, luciferase reporter; NIH 3T3 STAT1-luciferase reporter, IFN-gamma, luminescence; inhibition, % at 5.5 µM; hit rate 0.35% among 200,000;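 active = inhibition above a set limit, the mean inhibition across all tested compounds plus 3 SD, cut at about 34% in these data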;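 note: 0% = IFN-gamma with DMSO and 100% = IFN-gamma with 300 µM nifuroxazide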
STAT3 act = IL-6 driven STAT3 reporter potentiators, primary screen, U3A cells, luciferase, luminescence, MLSCN library. IL-6 STAT3-luciferase reporter; 100% = signal with IL-6 EC80 alone. activation (% of control), % at 5.6 µM. hit rate 0.91% among 190,000. AID 871, 2007;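 active = activation above the screen-wide mean of compound activation plus 3 SD, cut at about 130% in these data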;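 note: 0% = background luminescence of wells with medium and substrate only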
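System – human U3A cells carrying STAT3-luciferase construct · Probe or stimulus – Interleukin-6, 33 ng/mL · Schedule – compound 1 h, then IL-6 6 h at 37 °C · Signal – luminescence from STAT3-driven luciferase reporter · Evaluation – percent of IL-6-only median luminescence · Benchmarks – IL-6-only high control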
STAT1 activator = STAT1 signaling activators, primary screen, cell-based, HTS, luciferase reporter. hit rate 2.6% among 200,000. activation (% of control), % at 5.5 µM. AID 932, 2007. NIH 3T3 STAT1-luciferase reporter, IFN-gamma, luminescence; 100% = IFN-gamma alone, no compound;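 active = activation above the screen-wide mean activation plus 3 SD, cut at about 130% in these data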;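 note: raw ratio to IFN-gamma control signal so 100% means no change and 0% no light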
Active calls of the source: *.

For CCOC(=O)c1c(-c2ccccc2)csc1NC(=S)NC the results were HSV replic up inactive, STAT3 inh 3, Cl transport mod 36*, STAT1 inh 4, STAT3 act 99 and STAT1 activator 96.
Screening CCC(c1nnnn1CCOC)N(Cc1ccc(C)cc1)Cc1cc2cc(OC)ccc2[nH]c1=O (stereo unspecified) returned HSV replic up inactive, STAT3 inh -1, Cl transport mod -3.1*, STAT1 inh -5, STAT3 act 104 and STAT1 activator 104.
`COc1ccc(NC(C)=O)cc1NC(=O)CN1CCN(CC(=O)Nc2ccc(Cl)cc2)CC1` gave HSV replic up inactive, STAT3 inh -13, STAT1 inh -2, STAT3 act 115 and STAT1 activator 101.
For CC(=O)n1nc(-c2ccccc2)nc1NCc1ccc(N(C)C)cc1 the results were HSV replic up inactive, STAT3 inh -1, Cl transport mod 1.6, STAT1 inh -49, STAT3 act 105 and STAT1 activator 142*.
For O=C(CCn1c(=S)oc2ccccc21)Nc1cccc(O)c1 the results were HSV replic up inactive, STAT3 inh 11, Cl transport mod -0.25, STAT1 inh 1, STAT3 act 100 and STAT1 activator 98.
For O=S(=O)(NCc1cn2ccsc2n1)c1ccc(Oc2ccccc2)cc1 the results were HSV replic up inactive, STAT3 inh 62*, Cl transport mod -1.5, STAT1 inh 23, STAT3 act 52 and STAT1 activator 79.
Screening O=C(/C=C/c1ccccc1)Nc1cccc(C(=O)O)c1 returned HSV replic up inactive, STAT3 inh 107*, Cl transport mod 1.3, STAT1 inh 96*, STAT3 act 10 and STAT1 activator 11.
O=C(NC(Nc1nc2ccc([N+](=O)[O-])cc2s1)(C(F)(F)F)C(F)(F)F)c1ccccc1Cl was read as HSV replic up inactive, STAT3 inh 92*, Cl transport mod 0.81, STAT1 inh 47*, STAT3 act 22 and STAT1 activator 57.
COc1ccc(CNC(=O)CSc2ccsc2[N+](=O)[O-])cc1 was read as HSV replic up inactive, STAT3 inh -9, Cl transport mod 0.34, STAT1 inh -19, STAT3 act 110 and STAT1 activator 119.
For CC(C)c1ccc(/C=C/C2=NNC(=O)CC2)cc1 the results were HSV replic up inactive, STAT3 inh 36, STAT1 inh -38, STAT3 act 71 and STAT1 activator 136*.
Cc1cccc(C)c1NC(=O)COC(=O)c1ccc([N+](=O)[O-])o1 was read as HSV replic up inactive, STAT3 inh 5, Cl transport mod 0.2, STAT1 inh 0, STAT3 act 99 and STAT1 activator 99.
Screening O=c1[nH]c2ccc([N+](=O)[O-])cc2nc1/C=C(\O)c1ccccc1 returned HSV replic up 1.6* and Cl transport mod 0.079.
CC(C)Oc1ccc(CCc2n[nH]c(=S)n2-c2ccccc2)cc1 was read as HSV replic up inactive, STAT3 inh 21, Cl transport mod 2.5, STAT1 inh -1, STAT3 act 89 and STAT1 activator 102.
For O=C(CSc1nc(CCC2CCCC2)nc2ccccc12)NCc1ccc2c(c1)OCO2 the results were HSV replic up inactive, STAT3 inh -2, Cl transport mod 21*, STAT1 inh 4, STAT3 act 102 and STAT1 activator 97.
For C/C(=N\NC(=O)c1ccoc1C)c1cccnc1 the results were HSV replic up inactive, STAT3 inh -2, Cl transport mod 0.34, STAT1 inh -48, STAT3 act 102 and STAT1 activator 143*.
`O=C(Nc1ccccc1C(=O)NCc1ccccc1)c1ccccc1Br` gave HSV replic up inactive, STAT3 inh 0, Cl transport mod -0.89, STAT1 inh 0, STAT3 act 103 and STAT1 activator 100.
Screening C=CCSc1nc2ccsc2c(=O)n1-c1cccnc1 returned HSV replic up inactive, STAT3 inh -3, Cl transport mod -1.3, STAT1 inh 3, STAT3 act 105 and STAT1 activator 97.
`Cc1ccc([N+](=O)[O-])cc1N=Nc1c(-c2ccc([N+](=O)[O-])cc2)[nH]n(C(N)=S)c1=O` gave HSV replic up inactive, STAT3 inh 46*, Cl transport mod -2.1, STAT1 inh 35*, STAT3 act 65 and STAT1 activator 67.
For COc1cc2[nH]c3c(=O)n4c(nc3c2cc1OC)SCCC4 the results were HSV replic up inactive, STAT3 inh 77*, Cl transport mod -0.89, STAT1 inh 48*, STAT3 act 36 and STAT1 activator 56.
O=c1ccc(-c2n[nH]c(=S)n2-c2ccc(F)c(Cl)c2)n[nH]1 was read as HSV replic up inactive, STAT3 inh 3, Cl transport mod -0.093, STAT1 inh -7, STAT3 act 101 and STAT1 activator 103.
`CC(Oc1ccccc1)C(=O)NNS(=O)(=O)c1ccc([N+](=O)[O-])cc1` (stereo unspecified) gave HSV replic up inactive, STAT3 inh 6, Cl transport mod 0.35, STAT1 inh 14, STAT3 act 97 and STAT1 activator 88.
Screening COc1ccccc1-c1nn2c(C3COc4ccccc4O3)nnc2s1 (stereo unspecified) returned HSV replic up inactive, STAT3 inh -36, Cl transport mod -0.099, STAT1 inh -2, STAT3 act 133* and STAT1 activator 102.
For Cc1ccc(C(=O)NCCc2cccs2)cc1 the results were HSV replic up inactive, STAT3 inh 81*, Cl transport mod 2.4, STAT1 inh 58*, STAT3 act 36 and STAT1 activator 45.
For COc1cc(CO)ccc1OCC(=O)Nc1ccc(Br)cc1 the results were HSV replic up inactive, STAT3 inh -34, Cl transport mod 0.28, STAT1 inh -18, STAT3 act 133* and STAT1 activator 113.
For CCOC(=O)N1CCN(C(=O)CS(=O)Cc2nc(-c3cccc(C)c3)oc2C)CC1 (stereo unspecified) the results were HSV replic up inactive, STAT3 inh 14, STAT1 inh -4, STAT3 act 95 and STAT1 activator 104.
Screening Cn1c(=O)c2c(ncn2CC(=O)N/N=C/C=C\c2ccccc2[N+](=O)[O-])n(C)c1=O returned HSV replic up inactive and Cl transport mod 0.035.
`CC(=O)CSc1ncnc2sc3c(c12)CCC(C)C3` (stereo unspecified) gave HSV replic up inactive, STAT3 inh 3, Cl transport mod 121*, STAT1 inh -9, STAT3 act 104 and STAT1 activator 107.
